# Test results: ChEMBL document CHEMBL1949585, “Design, synthesis and evaluation of telomerase inhibitory, hTERT repressing, and anti-proliferation activities of symmetrical 1,8-disubstituted amidoanthraquinones” (Eur J Med Chem, 2012)
# What was measured:
# Assay type in all cases: functional
# [1] = test system: U-251; test: Cytotoxicity against human U251 cells assessed as cell growth at 10 uM relative to control; conditions: read-out: Activity
# Summary of the method: (§1)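 Run in the NCI 60-cell human tumour panel. Cells were exposed to 10 µM compound, and growth was given as a percentage of untreated control cells set to 100%.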
# [2] = test system: MDA-MB-231; test: Cytotoxicity against human MDA-MB-231 cells assessed as cell growth at 10 uM relative to control; conditions: read-out: Activity
# Summary of the method: (§2)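 Single-concentration screen in the NCI 60 human tumour cell line panel covering nine cancer types. Values are the mean growth percentage of compound-treated cells, with untreated control cells set as 100%.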
# [3] = test system: K562; test: Cytotoxicity against human K562 cells assessed as cell growth at 10 uM relative to control; conditions: read-out: Activity; summary of the method: as §2
# [4] = test system: DU-145; test: Cytotoxicity against human DU145 cells assessed as cell growth at 10 uM relative to control; conditions: read-out: Activity; summary of the method: as §2
# [5] = test system: ACHN; test: Cytotoxicity against human ACHN cells assessed as cell growth at 10 uM relative to control; conditions: read-out: Activity; summary of the method: as §2
# [6] = test system: NCI/ADR-RES; test: Cytotoxicity against human NCI/ADR-RES cells assessed as cell growth at 10 uM relative to control; conditions: read-out: Activity; summary of the method: as §2
# [7] = test system: MDA-MB-435; test: Cytotoxicity against human MDA-MB-435 cells assessed as cell growth at 10 uM relative to control; conditions: read-out: Activity; summary of the method: as §2
# [8] = test system: KM12; test: Cytotoxicity against human KM12 cells assessed as cell growth at 10 uM relative to control; conditions: read-out: Activity; summary of the method: as §2
# [9] = test system: SK-MEL-2; test: Cytotoxicity against human SK-MEL-2 cells assessed as cell growth at 10 uM relative to control; conditions: read-out: Activity; summary of the method: as §2
# [10] = test system: UACC-62; test: Cytotoxicity against human UACC62 cells assessed as cell growth at 10 uM relative to control; conditions: read-out: Activity; summary of the method: as §1
# [11] = test system: BT-549; test: Cytotoxicity against human BT549 cells assessed as cell growth at 10 uM relative to control; conditions: read-out: Activity; summary of the method: as §2
# [12] = test system: CAKI-1; test: Cytotoxicity against human CAKI-1 cells assessed as cell growth at 10 uM relative to control; conditions: read-out: Activity; summary of the method: as §2
# [13] = test system: NCI-H460; test: Cytotoxicity against human NCI-H460 cells assessed as cell growth at 10 uM relative to control; conditions: read-out: Activity; summary of the method: as §2
# [14] = test system: SW-620; test: Cytotoxicity against human SW620 cells assessed as cell growth at 10 uM relative to control; conditions: read-out: Activity; summary of the method: as §1
# [15] = test system: MDA-MB-468; test: Cytotoxicity against human MDA-MB-468 cells assessed as cell growth at 10 uM relative to control; conditions: read-out: Activity; summary of the method: as §2
# [16] = test system: SK-MEL-5; test: Cytotoxicity against human SK-MEL-5 cells assessed as cell growth at 10 uM relative to control; conditions: read-out: Activity; summary of the method: as §2
# [17] = test system: OVCAR-8; test: Cytotoxicity against human OVCAR8 cells assessed as cell growth at 10 uM relative to control; conditions: read-out: Activity; summary of the method: as §2
# [18] = Cytotoxicity against human H1299 cells assessed as cell growth at 100 uM after 48 hrs by MTT assay; conditions: NCI-H1299, 48 h, read-out: Activity
# Summary of the method: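 H1299 non-small lung cancer cells were grown in RPMI 1640 with 10% FBS and penicillin/streptomycin at 37 °C in 5% CO2. About 2×10³ cells were seeded per well and held 24 h, then washed with PBS and given fresh medium. Compound, freshly dissolved in DMSO and diluted in complete medium, was added for 48 h. MTT was read at 550 nm after SDS/DMF lysis at 37 °C for 16 h. Values are from three experiments, untreated = 100%, ±SD.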
# [19] = test system: SN12C; test: Cytotoxicity against human SN12C cells assessed as cell growth at 10 uM relative to control; conditions: read-out: Activity; summary of the method: as §2
# [20] = test system: SR; test: Cytotoxicity against human SR cells assessed as cell growth at 10 uM relative to control; conditions: read-out: Activity; summary of the method: as §1
# [21] = Cytotoxicity against human Hs 578T cells assessed as cell growth at 10 uM relative to control; conditions: read-out: Activity; summary of the method: as §2
# [22] = test system: RPMI-8226; test: Growth inhibition of human RPMI8226 cells at 10 uM relative to control; conditions: read-out: GI; summary of the method: as §1
SMILES,growth at 10 µM [1],growth at 10 µM [2],growth at 10 µM [3],growth at 10 µM [4],growth at 10 µM [5],growth at 10 µM [6],growth at 10 µM [7],growth at 10 µM [8],growth at 10 µM [9],growth at 10 µM [10],growth at 10 µM [11],growth at 10 µM [12],growth at 10 µM [13],growth at 10 µM [14],growth at 10 µM [15],growth at 10 µM [16],growth at 10 µM [17],growth at 100 µM [18],growth at 10 µM [19],growth at 10 µM [21],further results
CCN(CC)CC(=O)Nc1cccc2c1C(=O)c1c(NC(=O)CN(CC)CC)cccc1C2=O,100%,91.2%,106%,137%,91.9%,101%,103%,119%,84%,93.5%,97.4%,88.3%,97.2%,104%,86.6%,101%,91.2%,50%,92.1%,111%,growth at 10 µM [20]: 88.5%
COC(=O)CNCC(=O)Nc1cccc2c1C(=O)c1c(NC(=O)CNCC(=O)OC)cccc1C2=O,93.7%,90.2%,97.1%,107%,90.7%,92.9%,102%,107%,107%,90.3%,99.9%,83.8%,95.1%,109%,83.8%,94.3%,96.3%,68%,90.4%,104%,inhibition of growth at 10 µM [22]: 31.4%
